Compound activity: PubChem BioAssay, several laboratories
PG9 binder: small molecules binding HIV-1 gp120 antibody PG9 | TR-FRET gp120-PG9 antibody binding | hit rate 0.43% among 360,000 | inhibition, % at 6.7 µM; in the data active = inhibition above about 8.5%
Rev-erbA mod: modulators of human Rev-erb alpha DNA binding | AID 1259318 | hit rate 0.79% among 370,000 | P20393 | Rev-erbα–FITC-DNA binding, fluorescence polarization, 90 min | activity, % at 10 µM;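 active = activity above about 14%, limit read from the data; passing the limit was not always enough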
Target sequence (P20393 whole entry, looked up): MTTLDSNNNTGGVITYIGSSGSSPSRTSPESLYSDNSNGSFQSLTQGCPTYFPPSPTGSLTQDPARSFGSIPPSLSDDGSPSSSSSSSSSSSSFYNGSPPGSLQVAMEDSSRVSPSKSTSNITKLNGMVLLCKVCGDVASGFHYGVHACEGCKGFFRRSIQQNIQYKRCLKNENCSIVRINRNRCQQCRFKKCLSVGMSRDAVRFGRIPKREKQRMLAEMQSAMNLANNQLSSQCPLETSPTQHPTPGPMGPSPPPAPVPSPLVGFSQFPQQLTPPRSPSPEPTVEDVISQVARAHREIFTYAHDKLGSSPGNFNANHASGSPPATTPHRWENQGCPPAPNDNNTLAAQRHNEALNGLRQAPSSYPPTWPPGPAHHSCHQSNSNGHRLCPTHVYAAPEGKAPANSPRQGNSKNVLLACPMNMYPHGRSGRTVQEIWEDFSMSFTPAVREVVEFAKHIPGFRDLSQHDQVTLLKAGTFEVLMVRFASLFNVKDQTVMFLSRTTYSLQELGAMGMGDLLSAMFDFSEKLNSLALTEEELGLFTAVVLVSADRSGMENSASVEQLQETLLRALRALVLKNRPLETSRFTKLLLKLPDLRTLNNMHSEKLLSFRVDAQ
NR2E3 ag-1: activates human NR2E3 receptor; CHO-S Gal4-NCOR/VP16-NR2E3 two-hybrid, luciferase; inhibition of corepressor binding, % at 3.98 µM; AID 602229; Q9Y5X4; hit rate 0.35% among 360,000;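 active = inhibition above the mean of all tested compounds plus 3 SD, cut at about 70% in these data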;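 also: higher means lower luciferase signal from less NR2E3 corepressor binding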
NR2E3 ag-2: agonists of human nuclear receptor NR2E3 | Q9Y5X4 | GST-NR2E3/biotin-RetCOR TR-FRET, 1536-well | inhibition of corepressor binding, % at 4.78 µM | hit rate 0.12% among 320,000 | AID 2300;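 active = percent inhibition above the cutoff of mean plus 3 SD of all tested compounds, set per screening campaign, cut at about 20% in these data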
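Test system – NR2E3–RetCOR corepressor complex · Quantity – NR2E3 fusion 1.35 nM · Buffer or medium – Tris pH 7.5 · Incubation – Compound–protein incubation for 5 h at 4 °C · Technique – TR-FRET, Eu(K)-anti-GST donor, streptavidin-D2 acceptor, ex 340, em 617/671 nm · Evaluation – percent inhibition of 671/617 nm emission ratio versus biotin and DMSO controls · Plate – 1536-well format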
rCAG RNA binder: r(CAG) repeat RNA binding; inhibition, % at 3 µM; TO-PRO-1 dye displacement fluorescence; hit rate 1.3% among 370,000;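 active = inhibition above the plate cutoff, the mean of all test compounds on that plate plus 3 SD, cut at about 35% in these data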;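 also: higher means more dye released from RNA so lower well fluorescence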
Rev-erbA confirm: confirmation of modulators of human Rev-erb alpha DNA binding. shares compounds with Rev-erbA mod. Rev-erb alpha FITC-DNA binding, fluorescence polarization, 90 min. activation, % at 25 µM. hit rate 61% among 3,000;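 active = activation at or above a set limit, or at least 3 SD above the negative control mean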
RORg DNA counter: affects RORgamma DNA binding in a Rev-erb alpha counter-screen | shares compounds with Rev-erbA mod | purified RORgamma protein-FITC-DNA binding, fluorescence polarization | IC50, µM | hit rate 8% among 910 | AID 1259320;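 active = Compounds whose fitted half-maximal concentration for disrupting protein-DNA binding is below 10 micromolar; the record names Rev-erb in its text, so the target is in doubt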
Hits are given with their value; 0 = inactive; - = not tested or not shown. Rows were chosen to be rich in hits. Some 2.6% of all compounds tested hit in one or more screens of this group.

SMILES	PG9 binder	Rev-erbA mod	NR2E3 ag-1	NR2E3 ag-2	rCAG RNA binder	Rev-erbA confirm	others
C=CCCC1CN(Cc2ccc(OC)cc2)S(=O)(=O)c2c(Oc3ccc(C)cc3)cccc2O1 (stereo not given)	0	0	-	-	0	-
O=C(NCc1ccc(F)cc1)c1c(O)c2cccc3c2n(c1=O)CCC3	0	37	0	0	0	0
Cc1ccccc1-c1cccc([C@@H]2C[C@H]3[C@H](CON3C)CN2C(=O)C(C)(C)C)c1	0	0	0	-	0	-
COc1ccccc1NC(=O)c1oc2ccccc2c1NC(=O)c1cc(OC)c(OC)c(OC)c1	0	100	0	0	0	69	RORg DNA counter=0
COc1ccc(/C=C/C(=O)NC(=S)N2CCOCC2)cc1	0	0	0	0	0	-
O=c1[nH]cnc2c1sc1nc(C(F)F)cc(-c3ccccc3)c12	0	32	0	0	0	28
Cc1ccc(S(=O)(=O)N(C(=O)c2ccncc2)c2ccc3oc4c(c3c2)CCCC4)cc1[N+](=O)[O-]	0	0	0	0	0	-
Cc1ccc(C)c(CN2C(=O)C3CCCN3c3ccc(C#N)cc32)c1 (stereo not given)	0	48.8	0	0	0	35.9
N#Cc1nc(-c2ccccc2Cl)oc1N1CCN(C(=O)c2ccco2)CC1	0	25	0	0	0	0
Cc1nc2c(C)cccn2c(=O)c1NC(=O)c1cccc2ccccc12	0	29	0	0	0	0
O=C(Nc1ccccc1N1CCOCC1)C1(c2ccc(Cl)cc2)CCC1	0	20	0	0	0	0
O=c1[nH]c(Cc2ccc(F)cc2)nc2scc(-c3ccc(F)cc3)c12	0	35	0	0	0	36	RORg DNA counter=0
Cc1cc(Nc2ccc(Cl)cc2)nc(-c2ccccc2O)n1	0	29	0	-	0	0
CC1(C)C[C@H](O)[C@]2(CO)[C@H](O)C[C@]3(C)C(=CCC4[C@@]5(C)CC[C@H](O)C(C)(C)C5CC[C@]43C)[C@@H]2C1 (stereo not given in full)	0	0	0	-	0	-
CCOc1ccccc1NC(=O)c1sc2nc(C)nc(N3CCOCC3)c2c1C	0	40.8	0	0	0	0
Cc1ccc2[nH]cc(S(=O)(=O)c3ccc(C)c(C)c3)c(=O)c2c1	0	56.2	0	0	0	33.2	RORg DNA counter=0
COC(=O)CCCn1cc(CN2CC(N3CCN(C)CC3)CS2(=O)=O)nn1 (stereo not given)	0	0	0	-	0	-
N#C/C(=C\C1=C(N2CCOCC2)C(=C\c2ccc(Cl)cc2)/CC1)C(=O)Nc1ccccc1F	0	0	0	0	0	-
Cn1c2ccccc2c(=O)c2cc(C#Cc3ccsc3)ccc21	0	22	0	0	0	0
CCCCCCCCCC(=O)OCCN1CCN(CCCN2c3ccccc3Sc3ccc(C(F)(F)F)cc32)CC1	-	0	-	-	-	-
CC[C@@H]1C=C(C(=O)O)[C@H](c2ccc(F)cc2)N1S(=O)(=O)c1ccc(C)cc1	0	0	0	-	0	-
COc1ccc(CC(=O)OCC(=O)c2ccc(S(=O)(=O)N3CCCCC3)cc2)cc1	0	0	0	0	0	-
N#CCCn1c(-c2nonc2NC(=O)c2ccccc2Cl)nc2ccccc21	0	77.2	0	0	0	22.3
COc1ccc(-c2c(C#Cc3ccsc3)c3cc(-c4ccc(OC)c(F)c4)ccc3n2C)cc1	0	0	0	0	0	-
CC(OC(=O)CSc1ccccc1)C(=O)NC1CCCCC1C (stereo not given)	0	0	0	-	0	-
SMILES	PG9 binder	Rev-erbA mod	NR2E3 ag-1	NR2E3 ag-2	rCAG RNA binder	Rev-erbA confirm	others
COc1ccc(-c2c(C)nc(N)nc2-c2ccc(OCc3ccc(C)cc3)cc2O)cc1OC	0	123	0	0	0	85	RORg DNA counter=0
CCCCN1C(=O)/C(=C/C=C2\SCCN2C)SC1=S	0	126	0	-	0	47	RORg DNA counter=0
C/C(N)=C(/C#N)C(=O)CSc1nc2ccccc2c(=O)n1Cc1ccc(C)cc1	0	70	0	0	0	25
Cc1nonc1NC(=O)CSc1nc(C23CC4CC(CC(C4)C2)C3)nc2ccccc12	0	30	0	0	0	22
Cc1ccc(C(=O)CCC(=O)NNC(=O)c2ccccc2O)cc1	0	0	0	0	0	-
O=[N+]([O-])c1cccc(/C=N\N=C2c3ccccc3-c3ccccc32)c1O	0	0	0	0	0	-
COC(=O)C1=C(C)NC(=O)CC1c1cccc(Cl)c1Cl (stereo not given)	0	0	0	0	0	-
Cc1nn(-c2ccc(Cl)cc2)c2sc(C(=O)c3c(N)n(C)c(=O)n(C)c3=O)cc12	0	31	0	0	0	38	RORg DNA counter=0
CCCCNC(=O)C[C@H]1C[C@@]2(C(=O)OC)C(=C[C@H](C(C)C)O[C@@H]2C2CC2)N(CCC2=CCCCC2)C1=O	-	0	-	-	0	-
COC(=O)C[C@H]1N(S(=O)(=O)c2ccc(C)cc2)C(C(C)C)CC1(C(=O)OC)C(=O)OC (stereo not given in full)	0	0	-	-	0	-
Nc1c(-c2cccs2)cnc2c(-c3ccc(F)cc3)cnn12	0	35	0	0	0	0
COc1ccc(Nc2nc(C)nc3c2nnn3Cc2ccccc2Cl)c(OC)c1	0	21	0	0	0	0
CCCCCCCCN1C(=O)[C@H](CC(=O)N2CCN(C(=O)OCC)CC2)C[C@@]2(C(=O)OCC)CCCC=C12	0	0	0	-	0	-
N#Cc1ccc(-c2cccnc2)nc1SCc1ccc(Cl)cc1Cl	0	19.6	0	0	0	0
COc1ccccc1C(=O)Nc1nnc(S(=O)(=O)N2CCN(c3ccc(F)cc3)CC2)s1	0	18	0	0	0	0
CC(/C=N/NC(=O)c1cccc(F)c1)=C\c1ccccc1	0	0	0	0	0	-
COC(=O)COc1ccc2cc(-c3ccc(OC)cc3)c(=O)oc2c1	0	25	0	0	0	0
COc1ccc(-c2nc3ccc(Br)cn3c2Cc2cccc(F)c2)cc1OC	0	18	0	-	0	0
Cc1cc(C)c2nc(/N=C(\N)NC(=O)c3ccccc3)nc(C)c2c1	0	56	0	0	0	0
CCOC(=O)c1sc(NC(=O)CSc2nc3c(c(-c4ccc(OC)cc4)c2C#N)CCCC3)c(C#N)c1C	0	31.7	0	0	0	21.9
CNC(=O)C[C@H]1CC[C@H]2[C@@H](COc3ccc(NC(=O)Nc4ccccc4)cc3C(=O)N2C)O1	-	27.7	-	-	0	14.0
Cc1ccc(S(=O)(=O)NCCNc2ccc(Br)c(C)c2)cc1	0	0	0	-	0	-
CN(CC(=O)Nc1ccc(F)c(F)c1F)C(=O)CCc1nc2sc3c(c2c(=O)[nH]1)CCCC3	0	19	0	0	0	0
COc1cc(C(=O)OCc2cc3ccccc3[nH]c2=O)cc(OC)c1OC	0	44.8	0	0	0	29.6
Cc1cc(NC(=O)C(=O)NCCN2CCN(C(=O)c3cccs3)CC2)ccc1Br	0	0	0	0	0	-
CCCNC(=O)C1CCN(S(=O)(=O)c2ccc3nc4c(c(C(=O)O)c3c2)CCCCC4)CC1	0	0	0	0	0	-
Cc1ccc(Cc2c(-c3ccc(Br)cc3)nc3ccc(Br)cn23)cc1	0	24	0	-	0	22
O=C(CSc1nnc(-c2cccs2)n1-c1cccc(Cl)c1)c1cccc2c1OCCO2	0	79	0	0	0	85	RORg DNA counter=0
